Compounds with a hit are over-represented: about 6.4% of the library has one in this group of screens.
MPTP block: permeability transition pore inhibition; isolated mouse mitochondria, Ca2+ swelling absorbance, 30 min; inhibition, % at 10 µM; 360,000 tested, 1.4% active; AID 602449;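 active = inhibition of 50% or more, scaled per plate between neutral and stimulator controls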;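 note: 0% = DMSO wells given calcium and 100% = 1 mM EGTA wells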
NR3A LBD binder: NR3A (human) ligand-binding domain modulation; NR3A LBD differential scanning fluorimetry, Tm shift; 0% = protein alone, 100% = glycine-bound protein; Tm shift relative to glycine control, % at 25 µM; 340,000 tested, 2.5% active; AID 1259313;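 active = melting temperature shift of at least 10% of the positive control shift, at one fixed dose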
EBV gp42 inh: blocks Epstein-Barr virus glycoprotein 42 binding; Q1HVG2; Fluorescence polarization binding assay, mP read-out; inhibition, % (tested at 21.74 µM); 220,000 tested, 0.42% active; in the data active = inhibition above about 50%
Target sequence (Q1HVG2 whole entry, looked up): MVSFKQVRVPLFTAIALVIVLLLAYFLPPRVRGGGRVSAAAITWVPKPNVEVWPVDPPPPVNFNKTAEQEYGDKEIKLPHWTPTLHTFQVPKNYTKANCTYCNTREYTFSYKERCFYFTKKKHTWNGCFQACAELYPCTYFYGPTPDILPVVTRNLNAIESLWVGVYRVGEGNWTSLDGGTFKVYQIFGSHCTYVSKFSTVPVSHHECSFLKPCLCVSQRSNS
WT yeast gro inh: growth inhibition of WT yeast, mitochondrial fusion screen | mitochondrial fusion phenotypic screen, WT strain | inhibition, % at 10 µM | 190,000 tested, 2.1% active | AID 1362; in the data active = inhibition above about 58%; tested in S. cerevisiae
Tb MetRS inh: Trypanosoma brucei MetRS inhibition; purified T. brucei MetRS, ATP depletion, Kinase-Glo luminescence; inhibition, % at 11.9 µM; 360,000 tested, 0.4% active; AID 624268;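 active = inhibition above a per-plate cutoff of the control wells' mean inhibition plus 3 SD, cut at about 5.5% in these data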;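 note: 0% = DMSO wells median and 100% = median of wells with control inhibitor compound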
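Measured by: Kinase-Glo luciferase luminescence reporting remaining unconsumed ATP. Material: purified T. brucei MetRS enzyme. Doses: 11.9 µM compound single dose, 0.9% DMSO. Medium: HEPES buffer containing pyrophosphatase, BSA, spermine, DTT. Times: 15 min preincubation, 2 h reaction, all 25 °C. Reagent: methionine, ATP and bulk E. coli tRNA.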
CHOP inh: CHOP inhibition in unfolded protein response; 220,000 tested, 3.8% active; CHO-K1 CHOP-promoter luciferase, tunicamycin-induced, 15-18 h; inhibition, % at 10 µM;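 active = compounds that reduced the stress-induced luciferase reporter signal by more than about 70% of percent inhibition, limit read from the data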;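 note: 0% = tunicamycin plus vehicle and 100% = wells without tunicamycin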
* marks the source's active call; other numbers are inactive results; . = no result given.

SMILES	MPTP block	NR3A LBD binder	EBV gp42 inh	WT yeast gro inh	Tb MetRS inh	CHOP inh
O=C(N=Nc1ccc(NOC(=O)c2ccccc2Br)cc1)c1ccccc1O	.	.	51.1*	42.2	.	14.2
CCOc1ccc(NC(=O)CSc2nnc(-c3ccco3)n2C)cc1	-3.2	-0.5	-4.3	95.3*	0.3	6.2
Cc1cccc(NC(=O)CN2C(=O)N/C(=C\c3cccn3-c3cccc(C(=O)O)c3)C2=O)c1	2.2	-1.8	-26.0	-11.0	0.4	2.0
CCc1nnc(SCC(=O)NC2CCCCC2)nc1CC	0.2	0.8	-19.0	-14.7	-1.1	-4.8
CCOc1ccc(-c2n[nH]c(C)c2Oc2ccccc2OC)c(O)c1	2.4	-5.5	-19.6	-6.0	0.2	19.3
N#CC(C(=O)Nc1ccccc1)=C1Nc2ccccc2N1	-0.7	0.3	4.5	-11.6	0.0	33.1
Cc1cc(C)nc(Nc2nc(C)c3cc4c(cc3n2)OCO4)n1	0.1	0.6	-0.4	5.7	-0.5	-3.8
Cc1cccc(N2CCN(C(=O)C3CCCCC3)CC2)c1C	0.9	-1.1	3.4	46.7	-0.2	96.0*
CCOc1cc(CNCC(C)C)cc(Cl)c1OCc1ccccc1	8.1	-0.9	-0.3	-8.1	-0.1	59.6
COc1ccc(CC(=O)Nc2nc(-c3ccc(F)c(F)c3)cs2)cc1	0.3	3.0	.	.	0.0	.
COc1ccccc1N(CC(O)COc1c(C)cc(C)cc1C)S(=O)(=O)c1ccccc1 (stereo not drawn)	1.9	-15.4	13.1	61.3*	-0.3	59.5
CN(Cc1c(C(=O)N/N=C/c2ccccc2)nnn1-c1nonc1N)c1ccccc1	0.1	19.5*	.	.	0.8	.
Cc1cc(C(=O)Nc2ccc(Nc3ccccc3)cc2)ccc1[N+](=O)[O-]	1.3	11.9*	.	.	-0.7	.
O=C(N/N=C/c1cccc(OCc2ccccc2)c1)c1ccc(Br)cc1	35.5	1.1	-17.0	-12.6	0.1	-3.2
COc1ccc2cc(/C=N/NC(=O)CN(c3ccccc3C)S(=O)(=O)c3ccccc3)c(Cl)nc2c1	1.3	11.2*	-65.7	0.2	-0.5	16.2
COc1ccc2nc(SCC(=O)NCc3ccc(F)cc3)[nH]c2c1	0.1	-2.3	.	.	2.0	.
COc1ccc(C=C(C#N)C(=O)c2ccccc2)cc1	0.1	.	.	.	-0.5	.
Nc1nc(SCc2ccccc2Cl)nc2nc3c(cc12)CCCC3	-0.6	-2.0	-22.2	-2.0	0.2	16.8
O=S(=O)(c1ccccc1)c1cnc(-c2cccnc2)nc1-c1ccc(Cl)cc1Cl	4.3	3.7	4.5	67.2*	-0.2	44.1
COC(=O)c1cccc(S(=O)(=O)N2CCC(NC(=O)NC34CC5CC(CC(C5)C3)C4)CC2)c1	16.3	-4.1	-5.8	11.8	0.1	45.8
COC(=O)c1c(C(=O)OC)c2cccc3cc(-c4ccccc4)c4ccc1c4n32	2.0	-7.4	25.0	-5.9	-0.5	82.9*
O=S(=O)(Nc1ccccc1)c1ccc(-c2csnn2)cc1	5.1	-2.5	-7.9	.	-0.4	-4.2
COC(=O)C1=C(C)N(C)C(C)=C(C(=O)OC)C1c1ccc(C(=O)OC)cc1	1.4	-1.4	-5.1	.	-0.3	6.5
COc1cccc(N2C(=O)Nc3ccccc3C2(O)C(=O)NCc2ccc3c(c2)OCO3)c1 (stereo not drawn)	-0.2	0.5	-22.0	11.8	-0.1	6.3
Cc1cc2nc(CCN(Cc3cccnc3)C(=S)Nc3ccc(F)cc3)[nH]c2cc1C	2.1	26.7*	-15.5	-7.6	0.3	26.4
SMILES	MPTP block	NR3A LBD binder	EBV gp42 inh	WT yeast gro inh	Tb MetRS inh	CHOP inh
CCCOc1ccc(NC(=O)CC2C(=O)Nc3ccccc3N2CC(=O)N2CCCC2)cc1 (stereo not drawn)	0.7	0.3	.	.	-0.4	.
COc1ccc(CCNC(=O)CSCc2ccc([N+](=O)[O-])cc2)cc1OC	2.7	0.3	-10.3	0.9	-0.6	-12.3
O=C(Nc1ccc2c(c1)OCCO2)c1cccc(Cl)c1	-0.9	-22.5	.	.	-0.6	.
CCCNC(=O)C1CN(S(=O)(=O)c2ccc(C)cc2)c2ccccc2O1 (stereo not drawn)	0.4	5.0	.	.	0.3	.
Cc1csc(NC(=O)c2c(O)c3c(n(CC(C)C)c2=O)CCCC3)n1	-4.3	0.1	-14.7	63.2*	-0.4	52.3
CCC(=O)Nc1ccc(C(=O)N/N=C/c2cc(Br)c(OC)cc2OC)cc1	-0.5	23.7*	1.5	7.9	-0.7	15.5
COc1ccc(-c2nsc3c(N4CCCCC4)ncnc23)cc1	0.2	0.8	-14.1	7.9	0.0	82.1*
CCOc1cc(/C=N/NC(=O)COc2ccccc2C)ccc1OC(=O)c1cccs1	1.5	5.1	-13.0	64.9*	-1.4	75.8*
CC(C)Sc1nc2c(cnn2-c2ccccc2)c(=O)[nH]1	-0.4	-1.3	-20.2	-18.3	-0.7	71.7*
COc1ccc(CN(C(=O)c2cccc(OC)c2)C2CCS(=O)(=O)C2)cc1 (stereo not drawn)	1.8	-2.5	-4.8	.	-0.2	-0.1
CCOC(=O)c1nnc(-c2ccc(C)cc2)nc1Oc1ccccc1Cl	-0.9	-3.2	-17.9	2.0	-0.4	77.9*
CS(=O)(=O)NCCCCNc1ccc(C(F)(F)F)cc1[N+](=O)[O-]	1.1	3.3	-0.6	1.8	0.4	6.6
COc1ccc(C)cc1NC(=O)Cn1cnnn1	-0.5	-2.4	-17.9	-3.2	-0.8	12.8
O=C(c1cc(-c2ccccc2)nc2ccccc12)N1CCCc2ccccc21	1.2	-2.6	-1.8	62.9*	0.1	22.5
COc1ccc(CC(=O)Nc2ccc(-c3noc(COc4ccccc4C)n3)cc2)cc1	2.0	-6.8	-7.0	15.1	-1.0	24.2
CS(=O)(=O)N(CC(=O)NCc1ccncc1)Cc1ccc(Cl)cc1	-2.2	0.7	3.4	15.9	-1.1	18.6
O=C(O)c1cnn(-c2nc(-c3ccc(Cl)cc3)cs2)c1C(F)(F)F	1.1	28.2*	.	.	-0.6	.
CC(OC(=O)C1CCCCC1)C(=O)Nc1cccc(Cl)c1 (stereo not drawn)	-1.0	-5.3	-15.5	9.8	0.1	2.4
Oc1oc(-c2cccc3ccccc23)nc1/C=N/c1nccs1	11.1	10.8*	-9.7	9.9	-1.1	90.5*
COc1ccc(COn2c(=O)c(C)[n+]([O-])c3ccccc32)cc1OC	3.7	0.0	-25.9	2.5	0.4	7.8
Cc1ccc(S(=O)(=O)Nc2ccc3nc(C)oc3c2)cc1	6.2	11.2*	.	.	-0.4	.
O=[N+]([O-])c1cccc(Cl)c1NCCNc1ncc(C(F)(F)F)cc1Cl	1.5	-5.7	-6.2	8.6	-0.3	78.8*
O=C(Nc1ccc([N+](=O)[O-])cc1)C(Cc1ccccc1)N1C(=O)c2cccc3cccc(c23)C1=O (stereo not drawn)	1.8	11.4*	-8.2	2.0	-0.3	-32.9
NC(=O)NCCC1=CCCCC1	-0.4	-0.5	-13.5	59.4*	-0.5	16.5
Cc1ccc(Cc2nc(-c3ccncc3)no2)cc1	3.7	-1.2	-6.8	2.7	-0.7	13.8
COC(=O)C1=C(O)/C(=C\c2ccc(CNC(=O)C(=O)Nc3ccc(C)c(C)c3)o2)N=C1C	-0.9	-26.0	-13.3	12.0	-1.6	72.5*
CCN(CC)CCNC(=O)Cn1c(=O)c2cccn2c2ccc(F)cc21	-0.5	-2.7	.	.	-0.1	.

Bioassay records: PubChem, several laboratories
